These results are taken from ChEMBL document CHEMBL1137002, “Synthesis and electrochemistry of 2-ethenyl and 2-ethanyl derivatives of 5-nitroimidazole and antimicrobial activity against Giardia lamblia” (J Med Chem, 2009).

The structures appear in SMILES notation. pEC50, pIC50: −log10 of the molar value. Calls of active or inactive are those of the source. The calls are words filed in the database; no cut-off is given here.

Series [1] has as its system Giardia intestinalis. Description: Antigiardial activity against metronidazole-resistant Giardia lamblia isolate 713 trophozoite after 2 days by bactiter-glo viability assay. The settings on record: Giardia duodenalis, isolate 713, 48 h. The class given is functional, organism-based. In a few lines:
(§1)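 Trophozoites from mid-log cultures in TYI-S-33 with 10% bovine serum and 1 mg/mL bovine bile, grown anaerobically. Mz-resistant lines kept on 50 μM Mz but grown without it for 2–3 days beforehand. 1000–2000 cells/well, 1:3 serial dilutions, final 20 μM to 0.4 nM. 2 days at 37 °C anaerobically. ATP luminescence read-out. EC50 taken by graphic extrapolation of concentration–response curves. Mean ± SE of three experiments.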

The subject of series [2] is Giardia intestinalis. Briefly: Antigiardial activity against Giardia lamblia trophozoites isolates after 2 days by bactiter-glo viability assay. The conditions noted are these: Giardia duodenalis, 48 h; for EC50: read-out: pEC50 (converted). The class given is functional, organism-based.
The test system of the next series is HeLa. Briefly: Cytotoxicity against human HeLa cells after 2 days by Alamar blue assay. The class given is cell-based. The settings on record: 48 h. A general note: Alamar Blue is a resazurin reagent that responds to reducing activity.
A short description of series [3]: Therapeutic index, ratio of IC50 for human HeLa cells to EC50 for Giardia lamblia trophozoites isolates. It is filed as cell-based. The conditions noted are these: read-out: Ratio IC50/EC50.
The subject of series [4] is Giardia intestinalis. Description: Antigiardial activity against Giardia lamblia GS/M trophozoites infected in C57BL/6 mouse assessed as reduction in live trophozoite number in small intestine at 10 mg/kg, po administered as 5 doses for 3 days relative to control. It is filed as functional. The conditions noted are these: for Activity: Giardia duodenalis. In outline:
(§2)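 Adult C57BL/6 mice infected orally with G. lamblia GS/M trophozoites; from 2 days post-infection, five oral gavage doses over 3 days (10 or 2 mg/kg), with controls given methylcellulose/PBS vehicle. Day 5: whole small intestine opened, placed in PBS on ice 10 min, shaken, and live trophozoites counted by hemocytometer under phase contrast. Mean ± SE of 3–7 animals; t test versus vehicle controls, p < 0.05.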

In series [5] the test system is Giardia intestinalis. Briefly: Antigiardial activity against Giardia lamblia GS/M trophozoites infected in C57BL/6 mouse assessed as reduction in live trophozoite number in small intestine at 2 mg/kg, po administered as 5 doses for 3 days. The class given is functional, organism-based. The arrangement: dose 2 mg/kg. The settings on record: Giardia duodenalis. In a few lines:
as §2

The subject of series [6] is Giardia intestinalis. Description: Antigiardial activity against Giardia lamblia GS/M trophozoites infected in C57BL/6 mouse assessed as parasite eradication in small intestine at 10 mg/kg, po administered as 5 doses for 3 days. The class given is functional, organism-based. Set-up: dose 10 mg/kg. The conditions noted are these: Giardia duodenalis. In a few lines: as §2

The next series concerns Mus musculus. Description: Toxicity in C57BL/6 mouse at 10 mg/kg, po after 3 days. The class given is organism-based. The arrangement: dose 10 mg/kg, route oral. The settings on record: in vivo, 72 h. In a few lines:
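G. lamblia GS/M-infected adult C57BL/6 mice were watched for clinically observable untoward effects across the 3-day treatment period, which consisted of five oral gavage doses at 10 mg/kg in methylcellulose/PBS given from day 2 after infection.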

Series [7] deals with Giardia intestinalis. Briefly: Antigiardial activity against metronidazole-sensitive Giardia lamblia isolate 713 trophozoite after 2 days by bactiter-glo viability assay. The class given is functional, organism-based. The settings on record: Giardia duodenalis, isolate 713, 48 h. In a few lines:
as §1

For series [8], the system named is Giardia intestinalis. Briefly: Antigiardial activity against metronidazole-resistant Giardia lamblia isolate 106 trophozoite after 2 days by bactiter-glo viability assay. The class given is functional, organism-based. The conditions noted are these: Giardia duodenalis, isolate 106, 48 h. In a few lines: as §1
Series [9] deals with Giardia intestinalis. Description: Antigiardial activity against metronidazole-sensitive Giardia lamblia isolate 106 trophozoite after 2 days by bactiter-glo viability assay. The class given is functional, organism-based. The settings on record: Giardia duodenalis, isolate 106, 48 h. In outline: as §1

Broadly, the pEC50 is −log10 of the EC50, conventionally taken in molar units. For orientation: pIC50 means the negative decadic logarithm of the IC50, by convention in mol/L. Low readings indicate a large IC50, high ones a small IC50. As to `Cn1c([N+](=O)[O-])cnc1/C=C/c1cccc(F)c1`, the negative-log EC50 (pEC50) in the series on Giardia intestinalis [1] was 7.59; in the series with Giardia intestinalis [7], 6.91; in the series on Giardia intestinalis [8] it was 7.51; in the series with Giardia intestinalis [9] it was 7.03. Further, the EC50 in the series on Giardia intestinalis [2] was 0.0407 µM. In the series on HeLa, this molecule had a pIC50 of less than 4.00. Further, the selectivity ratio in [3] is greater than 2460. Besides, the result in the series with Giardia intestinalis [4], in the series with Giardia intestinalis [5] and with Giardia intestinalis [6] was Active. Besides, the Activity entry in the series on Mus musculus is “Non-toxic”.
Take `Cn1ccnc1/C=C/c1ncc([N+](=O)[O-])n1C`: the pEC50 was 7.29 with Giardia intestinalis [1], 5.93 with Giardia intestinalis [7], 7.06 in the series with Giardia intestinalis [8] and 6.60 in the series with Giardia intestinalis [9]. Also, the EC50 in the series with Giardia intestinalis [2] is 0.0759 µM. The pIC50 in the series on HeLa was 4.04. Further, the selectivity ratio in series [3] was 1200. In addition, the outcome in the series with Giardia intestinalis [4], in the series with Giardia intestinalis [5] and with Giardia intestinalis [6] was Active. Also, the Activity entry in the series on Mus musculus is listed as “Non-toxic”.
As for `Cc1ncc([N+](=O)[O-])n1CCO` [METRONIDAZOLE], the pEC50 in the series on Giardia intestinalis [1] was 5.83; with Giardia intestinalis [2] (read-out: EC50), 5.58; with Giardia intestinalis [7], 4.35; in the series with Giardia intestinalis [8], 5.40; with Giardia intestinalis [9], 4.59. Further, the “fold change (FC)” value with Giardia intestinalis [4] is given as 1000. Moreover, the outcome with Giardia intestinalis [5] and with Giardia intestinalis [6] was inactive.
